Data as given in ChEMBL document CHEMBL3046184, “New analogues of (E)-β-farnesene with insecticidal activity and binding affinity to aphid odorant-binding proteins” (J Agric Food Chem, 2011).
Calls of active or inactive are those of the source. No cut-off for these calls is given here.

Legend:
[1] = molecular target: T1, Odorant-binding protein 3 (Acyrthosiphon pisum) (UniProt C1KUY3); experiment: Displacement of fluorescent probe 1-NPN from Acyrthosiphon pisum (pea aphid) recombinant OBP3 by competitive binding assay
T1 sequence (whole entry): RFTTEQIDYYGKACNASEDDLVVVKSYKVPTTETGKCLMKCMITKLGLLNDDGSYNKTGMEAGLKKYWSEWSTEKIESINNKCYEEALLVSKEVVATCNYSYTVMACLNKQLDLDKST
How it was run: (§1)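 Recombinant A. pisum OBP and the probe 1-NPN were each at 2 μM in 50 mM Tris-HCl, titrated with competitor to 2-16 μM final. Excitation was at 337 nm, with emission recorded at 380-450 nm and intensity read at the maximum (406-409 nm). The IC50 was taken as the concentration halving initial fluorescence, and Ki = IC50/(1+[1-NPN]/K1-NPN) using free 1-NPN.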

[2] = Displacement of fluorescent probe 1-NPN from Acyrthosiphon pisum (pea aphid) recombinant OBP2 by competitive binding assay
[3] = molecular target: T2, Odorant-binding protein 1 (Acyrthosiphon pisum) (UniProt C1KUY1); experiment: Displacement of fluorescent probe 1-NPN from Acyrthosiphon pisum (pea aphid) recombinant OBP1 by competitive binding assay; how it was run: as §1
T2 sequence (whole entry): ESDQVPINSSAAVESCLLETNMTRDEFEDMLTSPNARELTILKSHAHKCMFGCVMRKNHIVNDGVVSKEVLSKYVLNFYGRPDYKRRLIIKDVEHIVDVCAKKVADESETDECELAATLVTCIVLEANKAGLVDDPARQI

Aphis gossypii = experiment: Insecticidal activity against 3 day old Aphis gossypii (cotton aphid) in compound treated cabbage leaves at 600 microg/mL at 24 to 26 degC for 24 hr; type: functional, organism-based
How it was run: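 Compound was dissolved in acetone/methanol/water (1:1:18). Cabbage leaves (~5 cm) bearing aphids were dipped for 5 s and air-dried, then held in Petri dishes. Dead aphids were counted. Solvent served as the negative control and thiacloprid as the positive reference.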

| SMILES | Activity [1] | Activity [2] | Activity [3] | Activity (Aphis gossypii) |
| --- | --- | --- | --- | --- |
| CC(C)=CCC/C(C)=C/COC(=O)c1cc(-c2ccccc2)nn1-c1ccc([N+](=O)[O-])cc1 | Active | Active | Active |  |
| CC(C)=CCC/C(C)=C/COC(=O)c1c(F)cccc1F | Active | Active | Active |  |
| CC(C)=CCC/C(C)=C/COC(=O)c1cc(-c2ccccc2)nn1C(C)(C)C |  |  |  | Active |
| N#C/N=C1\SCCN1Cc1ccc(Cl)nc1 | Active |  |  |  |
| CC(C)=CCC/C(C)=C/COC(=O)c1cc(-c2ccccc2)nn1-c1ccccc1 |  |  |  | Active |

Second part, led by results:

| Activity [1] | Activity [2] | Activity [3] | SMILES | Activity (Aphis gossypii) |
| --- | --- | --- | --- | --- |
| Active |  |  | CC(C)=CCC/C(C)=C/COC(=O)c1cc(C)nn1C(C)(C)C |  |
| Active |  |  | CC(C)=CCC/C(C)=C/COC(=O)c1cc(C(C)C)nn1C(C)(C)C |  |
| Active | Active | Active | CC(C)=CCC/C(C)=C/COC(=O)c1cc(C(C)C)nn1-c1ccc([N+](=O)[O-])cc1 |  |
| Active |  |  | CCCc1cc(C(=O)OC/C=C(\C)CCC=C(C)C)n(C(C)(C)C)n1 |  |
| Active | Active | Active | CC(C)=CCC/C(C)=C/COC(=O)c1ccc(Br)cc1 | Active |
